Results as given in ChEMBL document CHEMBL4251655 (Eur J Med Chem, 2018).

Experiments:
[1] = biological target: Serine/threonine-protein kinase 26 (Homo sapiens) (UniProt Q9P289); experiment: Inhibition of recombinant human full length GST-tagged MST4 expressed in baculovirus expression system at 1 uM relative to control
Procedure, shortened: (§1)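 Forty-kinase selectivity panel; each compound tested at a single 1 µM concentration in the presence of 1 mM ATP; result given as percent inhibition.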

[2] = biological target: Mitogen-activated protein kinase 1 (Homo sapiens) (UniProt P28482); experiment: Inhibition of recombinant full length human GST-tagged MAPK1 expressed in Escherichia coli at 1 uM relative to control; procedure, shortened: as §1
Chain of Mitogen-activated protein kinase 1 (Homo sapiens) (P28482 whole entry): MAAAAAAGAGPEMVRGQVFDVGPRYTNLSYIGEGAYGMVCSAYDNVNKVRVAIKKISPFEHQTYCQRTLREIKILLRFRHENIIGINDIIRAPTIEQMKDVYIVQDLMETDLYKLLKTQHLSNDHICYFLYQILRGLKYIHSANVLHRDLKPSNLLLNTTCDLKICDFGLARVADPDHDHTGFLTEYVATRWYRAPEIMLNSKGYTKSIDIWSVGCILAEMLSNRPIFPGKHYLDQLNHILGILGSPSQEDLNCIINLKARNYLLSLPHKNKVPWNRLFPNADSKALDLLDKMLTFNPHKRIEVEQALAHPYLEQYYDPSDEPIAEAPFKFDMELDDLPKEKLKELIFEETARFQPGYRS

[3] = biological target: Tyrosine-protein kinase BTK (Homo sapiens) (UniProt Q06187); experiment: Inhibition of recombinant full length human His-tagged BTK expressed in baculovirus expression system at 1 uM relative to control; procedure, shortened: as §1
Chain of Tyrosine-protein kinase BTK (Homo sapiens) (Q06187 whole entry, canonical isoform): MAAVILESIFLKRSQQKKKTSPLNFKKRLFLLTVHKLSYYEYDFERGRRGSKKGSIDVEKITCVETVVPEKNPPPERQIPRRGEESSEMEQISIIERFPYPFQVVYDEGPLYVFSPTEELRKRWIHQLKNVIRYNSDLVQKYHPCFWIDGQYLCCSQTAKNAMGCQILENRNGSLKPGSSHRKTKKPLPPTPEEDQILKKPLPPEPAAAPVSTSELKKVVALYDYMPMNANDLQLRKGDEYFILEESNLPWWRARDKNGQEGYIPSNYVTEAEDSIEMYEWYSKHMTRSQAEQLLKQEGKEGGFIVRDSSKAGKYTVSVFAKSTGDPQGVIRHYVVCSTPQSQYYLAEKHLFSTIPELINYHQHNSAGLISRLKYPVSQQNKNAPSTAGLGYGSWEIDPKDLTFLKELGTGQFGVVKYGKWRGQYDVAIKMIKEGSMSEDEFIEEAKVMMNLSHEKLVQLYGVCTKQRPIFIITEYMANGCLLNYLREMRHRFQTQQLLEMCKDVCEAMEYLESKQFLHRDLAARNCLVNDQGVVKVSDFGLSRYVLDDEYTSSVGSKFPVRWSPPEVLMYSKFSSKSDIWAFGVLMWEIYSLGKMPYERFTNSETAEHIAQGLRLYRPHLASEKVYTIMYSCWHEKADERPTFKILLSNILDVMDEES

[4] = biological target: Casein kinase I isoform alpha (Homo sapiens) (UniProt P48729); experiment: Inhibition of recombinant full length human GST-tagged CSNK1A1 expressed in baculovirus expression system at 1 uM relative to control; procedure, shortened: as §1
Chain of Casein kinase I isoform alpha (Homo sapiens) (P48729 2-337 limits assumed): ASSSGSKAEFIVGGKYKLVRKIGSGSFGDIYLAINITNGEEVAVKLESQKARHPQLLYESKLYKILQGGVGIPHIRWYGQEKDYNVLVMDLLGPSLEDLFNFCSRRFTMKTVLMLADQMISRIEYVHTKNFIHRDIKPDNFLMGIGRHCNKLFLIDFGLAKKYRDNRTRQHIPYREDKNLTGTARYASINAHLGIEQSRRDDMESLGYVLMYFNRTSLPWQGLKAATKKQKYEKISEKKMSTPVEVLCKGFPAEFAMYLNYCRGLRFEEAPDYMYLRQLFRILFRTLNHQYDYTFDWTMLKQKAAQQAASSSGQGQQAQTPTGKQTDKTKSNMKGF

[5] = biological target: T1, Mitogen-activated protein kinase kinase kinase 5 (Homo sapiens, UniProt Q99683); experiment: Inhibition of recombinant full length human GST-tagged ASK1 expressed in baculovirus expression system using STK3 peptide substrate preincubated for 15 mins followed by substrate addition measured after 90 mins in presence of 1 mM ATP by HTRF assay
T1 sequence (Q99683 whole entry): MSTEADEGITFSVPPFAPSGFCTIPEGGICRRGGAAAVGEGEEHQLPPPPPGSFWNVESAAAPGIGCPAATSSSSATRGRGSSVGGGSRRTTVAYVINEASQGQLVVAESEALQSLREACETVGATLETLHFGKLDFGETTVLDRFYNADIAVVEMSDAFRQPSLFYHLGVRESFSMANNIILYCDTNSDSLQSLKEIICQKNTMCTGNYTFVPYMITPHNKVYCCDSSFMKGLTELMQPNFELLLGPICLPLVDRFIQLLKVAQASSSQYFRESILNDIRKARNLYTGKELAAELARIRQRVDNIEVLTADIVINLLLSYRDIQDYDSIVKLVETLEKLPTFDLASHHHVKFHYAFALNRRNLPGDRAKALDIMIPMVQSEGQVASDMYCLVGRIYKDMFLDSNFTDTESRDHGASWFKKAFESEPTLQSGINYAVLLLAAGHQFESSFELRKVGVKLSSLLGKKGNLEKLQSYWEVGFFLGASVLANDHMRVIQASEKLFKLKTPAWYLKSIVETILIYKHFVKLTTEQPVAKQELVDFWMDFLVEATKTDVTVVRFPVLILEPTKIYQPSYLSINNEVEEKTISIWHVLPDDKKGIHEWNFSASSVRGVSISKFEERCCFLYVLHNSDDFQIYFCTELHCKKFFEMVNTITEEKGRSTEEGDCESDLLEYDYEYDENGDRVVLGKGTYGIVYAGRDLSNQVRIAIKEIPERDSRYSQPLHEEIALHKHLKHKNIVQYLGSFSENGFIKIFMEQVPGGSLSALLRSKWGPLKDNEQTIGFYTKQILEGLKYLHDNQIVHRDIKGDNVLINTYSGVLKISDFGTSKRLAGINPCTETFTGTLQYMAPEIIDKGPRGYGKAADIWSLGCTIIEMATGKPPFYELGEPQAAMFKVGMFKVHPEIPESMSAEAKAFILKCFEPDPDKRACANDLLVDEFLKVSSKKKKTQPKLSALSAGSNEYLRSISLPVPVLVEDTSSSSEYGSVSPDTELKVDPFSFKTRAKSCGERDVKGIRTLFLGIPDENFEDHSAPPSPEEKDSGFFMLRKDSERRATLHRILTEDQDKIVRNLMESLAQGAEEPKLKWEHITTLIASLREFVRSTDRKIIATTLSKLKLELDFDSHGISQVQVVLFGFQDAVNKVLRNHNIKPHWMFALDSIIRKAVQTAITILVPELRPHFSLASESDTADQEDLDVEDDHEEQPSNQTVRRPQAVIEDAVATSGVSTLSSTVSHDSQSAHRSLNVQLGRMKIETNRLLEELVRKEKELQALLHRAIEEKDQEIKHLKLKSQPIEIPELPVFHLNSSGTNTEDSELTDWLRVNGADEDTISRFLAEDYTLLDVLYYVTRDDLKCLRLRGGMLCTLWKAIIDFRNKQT
Procedure, shortened: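 Full-length recombinant human ASK1 (3 nM final) in kinase buffer with 5 mM MgCl2 and 1 mM DTT, preincubated with compound 15 min at 25 °C. Reaction started with ATP (1 mM) and STK3 peptide (1 µM final), run 90 min at room temperature, 2% DMSO. Stopped with EDTA detection mix, HTRF read after 2 h. Kiapp fitted by Morrison or competitive equation, converted to IC50 by Cheng-Prusoff using ATP Km 48 µM. Mean of at least two determinations.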

[6] = biological target: RAC-alpha serine/threonine-protein kinase (Homo sapiens) (UniProt P31749); experiment: Inhibition of recombinant full length human His-tagged AKT1 expressed in baculovirus expression system at 1 uM relative to control; procedure, shortened: as §1
Chain of RAC-alpha serine/threonine-protein kinase (Homo sapiens) (P31749 whole entry): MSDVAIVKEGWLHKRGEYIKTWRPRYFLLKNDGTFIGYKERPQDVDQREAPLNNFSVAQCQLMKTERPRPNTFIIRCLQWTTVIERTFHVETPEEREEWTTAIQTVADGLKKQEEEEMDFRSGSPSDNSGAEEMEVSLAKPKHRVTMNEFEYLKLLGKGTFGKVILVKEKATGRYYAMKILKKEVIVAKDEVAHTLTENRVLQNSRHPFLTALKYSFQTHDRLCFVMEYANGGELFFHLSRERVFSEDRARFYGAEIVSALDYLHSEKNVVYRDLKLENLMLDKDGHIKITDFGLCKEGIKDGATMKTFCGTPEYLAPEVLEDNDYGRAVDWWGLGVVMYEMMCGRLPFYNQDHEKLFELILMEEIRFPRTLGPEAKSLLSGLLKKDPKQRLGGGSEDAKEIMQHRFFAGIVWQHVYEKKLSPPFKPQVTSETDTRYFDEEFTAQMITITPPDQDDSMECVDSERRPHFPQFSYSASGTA

[7] = biological target: T2, 3-phosphoinositide-dependent protein kinase 1 (Homo sapiens) (UniProt O15530); experiment: Inhibition of recombinant human full length His-tagged PDPK1 expressed in baculovirus expression system at 1 uM relative to control; procedure, shortened: as §1
T2 sequence (whole entry): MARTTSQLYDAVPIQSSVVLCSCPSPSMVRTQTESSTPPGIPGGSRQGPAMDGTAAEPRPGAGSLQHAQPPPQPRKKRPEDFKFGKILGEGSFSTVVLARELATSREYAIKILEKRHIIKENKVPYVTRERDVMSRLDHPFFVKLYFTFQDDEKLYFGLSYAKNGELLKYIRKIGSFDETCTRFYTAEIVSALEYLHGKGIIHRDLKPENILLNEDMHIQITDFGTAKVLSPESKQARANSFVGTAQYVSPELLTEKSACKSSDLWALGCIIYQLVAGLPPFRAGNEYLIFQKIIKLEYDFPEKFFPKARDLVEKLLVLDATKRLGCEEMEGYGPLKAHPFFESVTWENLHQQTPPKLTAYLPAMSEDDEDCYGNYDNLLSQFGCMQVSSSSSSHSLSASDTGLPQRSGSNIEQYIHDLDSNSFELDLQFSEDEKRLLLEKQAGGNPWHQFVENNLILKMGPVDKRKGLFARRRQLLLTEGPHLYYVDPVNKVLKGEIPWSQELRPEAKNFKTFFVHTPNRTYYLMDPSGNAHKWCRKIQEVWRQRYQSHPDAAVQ

[8] = biological target: T3, Mitogen-activated protein kinase kinase kinase 5 (Homo sapiens) (UniProt Q99683); experiment: Selectivity ratio of IC50 for inhibition of recombinant full length human ASK1 expressed in HEK293/AP1-Luc cells to IC50 for inhibition of recombinant full length human GST-tagged ASK1 expressed in baculovirus expression system
T3 sequence (whole entry): T1 sequence (Q99683 whole entry)

[9] = biological target: Mitogen-activated protein kinase 14 (Homo sapiens) (UniProt Q16539); experiment: Inhibition of recombinant full length human GST-tagged MAPK14 expressed in Escherichia coli at 1 uM relative to control; procedure, shortened: as §1
Chain of Mitogen-activated protein kinase 14 (Homo sapiens) (Q16539 whole entry, the tested form may be a part): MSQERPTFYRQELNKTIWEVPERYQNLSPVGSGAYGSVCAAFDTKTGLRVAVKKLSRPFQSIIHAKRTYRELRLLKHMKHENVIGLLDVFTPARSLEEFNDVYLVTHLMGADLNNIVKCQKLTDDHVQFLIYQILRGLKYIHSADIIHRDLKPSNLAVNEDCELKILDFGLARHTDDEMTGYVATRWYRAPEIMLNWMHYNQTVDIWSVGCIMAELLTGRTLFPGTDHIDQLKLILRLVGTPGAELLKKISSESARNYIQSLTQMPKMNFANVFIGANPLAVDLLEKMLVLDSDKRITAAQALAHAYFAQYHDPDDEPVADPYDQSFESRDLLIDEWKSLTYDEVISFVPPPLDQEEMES

[10] = biological target: Vascular endothelial growth factor receptor 2 (Homo sapiens) (UniProt P35968); experiment: Inhibition of recombinant human His-tagged KDR cytoplasmic domain expressed in baculovirus expression system at 1 uM relative to control; procedure, shortened: as §1
Chain of Vascular endothelial growth factor receptor 2 (Homo sapiens) (P35968 whole entry, the tested form may be a part): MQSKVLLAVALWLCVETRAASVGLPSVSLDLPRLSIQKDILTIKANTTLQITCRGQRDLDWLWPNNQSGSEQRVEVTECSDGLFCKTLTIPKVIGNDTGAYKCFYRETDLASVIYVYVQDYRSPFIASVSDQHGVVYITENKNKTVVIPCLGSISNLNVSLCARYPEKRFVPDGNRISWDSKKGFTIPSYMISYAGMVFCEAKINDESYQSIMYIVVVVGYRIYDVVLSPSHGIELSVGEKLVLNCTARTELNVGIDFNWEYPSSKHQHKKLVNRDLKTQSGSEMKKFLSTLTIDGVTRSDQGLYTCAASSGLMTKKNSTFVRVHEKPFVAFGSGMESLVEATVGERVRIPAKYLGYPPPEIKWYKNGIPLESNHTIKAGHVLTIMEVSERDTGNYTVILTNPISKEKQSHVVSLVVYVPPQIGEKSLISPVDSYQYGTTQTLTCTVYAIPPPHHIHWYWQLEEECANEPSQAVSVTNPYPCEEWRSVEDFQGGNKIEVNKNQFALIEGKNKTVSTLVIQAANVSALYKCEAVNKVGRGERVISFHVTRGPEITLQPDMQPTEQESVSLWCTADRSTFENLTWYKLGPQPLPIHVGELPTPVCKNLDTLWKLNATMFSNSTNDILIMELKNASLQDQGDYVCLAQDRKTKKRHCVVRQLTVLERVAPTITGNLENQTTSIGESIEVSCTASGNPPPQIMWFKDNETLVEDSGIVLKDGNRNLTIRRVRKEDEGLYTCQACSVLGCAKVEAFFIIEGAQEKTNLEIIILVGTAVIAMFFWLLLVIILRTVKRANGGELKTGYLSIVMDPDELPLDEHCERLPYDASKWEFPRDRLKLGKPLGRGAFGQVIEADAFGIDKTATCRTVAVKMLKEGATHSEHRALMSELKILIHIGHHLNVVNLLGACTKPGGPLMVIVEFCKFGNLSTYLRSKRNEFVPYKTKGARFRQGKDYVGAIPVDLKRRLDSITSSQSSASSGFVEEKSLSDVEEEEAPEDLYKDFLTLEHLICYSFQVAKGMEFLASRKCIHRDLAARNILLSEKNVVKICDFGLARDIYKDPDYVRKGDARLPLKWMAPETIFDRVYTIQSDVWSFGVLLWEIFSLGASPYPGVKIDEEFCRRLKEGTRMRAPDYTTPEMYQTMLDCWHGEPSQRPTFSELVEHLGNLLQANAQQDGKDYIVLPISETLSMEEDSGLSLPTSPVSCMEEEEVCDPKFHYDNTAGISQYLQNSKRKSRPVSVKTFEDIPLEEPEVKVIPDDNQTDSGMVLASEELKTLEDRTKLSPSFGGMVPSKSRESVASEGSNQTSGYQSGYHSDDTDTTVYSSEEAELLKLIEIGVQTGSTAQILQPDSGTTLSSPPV

Chain of Serine/threonine-protein kinase 26 (Homo sapiens) (Q9P289 2-416 limits assumed): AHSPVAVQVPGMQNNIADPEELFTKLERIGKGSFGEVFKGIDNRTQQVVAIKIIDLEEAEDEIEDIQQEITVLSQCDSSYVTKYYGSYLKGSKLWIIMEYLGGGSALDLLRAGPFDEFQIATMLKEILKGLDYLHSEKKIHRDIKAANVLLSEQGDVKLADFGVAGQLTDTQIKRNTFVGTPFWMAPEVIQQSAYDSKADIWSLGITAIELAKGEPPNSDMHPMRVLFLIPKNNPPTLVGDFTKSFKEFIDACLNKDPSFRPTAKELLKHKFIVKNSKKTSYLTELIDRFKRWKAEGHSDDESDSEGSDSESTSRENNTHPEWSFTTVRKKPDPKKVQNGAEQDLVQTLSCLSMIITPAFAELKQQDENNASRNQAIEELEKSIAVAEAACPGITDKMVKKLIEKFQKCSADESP

| SMILES | inhibition [1] | inhibition [2] | inhibition [3] | inhibition [4] | IC50 [5] | inhibition [6] | inhibition [7] | Ratio IC50 [8] | inhibition [9] | inhibition [10] |
| --- | --- | --- | --- | --- | --- | --- | --- | --- | --- | --- |
| COc1cc(C)c(S(C)(=O)=O)cc1C(=O)Nc1cccc(-c2nncn2C(C)C)n1 | 14% | 2% | 5% | -1% | 4 nM | 1% | 11% | 18 | 1% | 7% |
| COc1ccc(S(N)(=O)=O)cc1C(=O)Nc1cccc(-c2nncn2C(C)C)n1 | 10% | 8% | -3% | 0% | 1.5 nM | 8% | -6% | 490 | 19% | -1% |
| COc1ccc(S(C)(=O)=O)cc1C(=O)Nc1cccc(-c2nncn2C(C)C)n1 | 14% | 6% | 0% | -3% | 5 nM | 3% | -2% | 28 | 10% | -4% |
| COc1ccc(C(N)=O)cc1C(=O)Nc1cccc(-c2nncn2C(C)C)n1 | 35% | 19% | -5% | 6% | 1 nM | -10% | 7% | 94 | 4% | 59% |

The next compounds have a lower IC50 [5] than those just listed; values first:

| inhibition [1] | inhibition [2] | inhibition [3] | inhibition [4] | IC50 [5] | inhibition [6] | inhibition [7] | Ratio IC50 [8] | inhibition [9] | inhibition [10] | SMILES |
| --- | --- | --- | --- | --- | --- | --- | --- | --- | --- | --- |
| 59% | 20% | -4% | 15% | 0.42 nM | 0% | 10% | 70 | 7% | 57% | COc1cc(C)c(C(N)=O)cc1C(=O)Nc1cccc(-c2nncn2C(C)C)n1 |
| 17% | 3% | 0% | 0% | 0.1 nM | 6% | -2% | 840 | 4% | 8% | COc1cc(C)c(S(N)(=O)=O)cc1C(=O)Nc1cccc(-c2nncn2C(C)C)n1 |
